Laboratory results from ChEMBL document CHEMBL4251600, “Bioactive products from singlet oxygen photooxygenation of cannabinoids” (Eur J Med Chem, 2018).
In brackets after ≈: the same amount, converted by molar mass. Activity calls are given as the source filed them. The calls are words filed in the database; no cut-off is given here.

Assays:
[1] = biological target: T1, Cannabinoid receptor 2 (Homo sapiens, UniProt P34972); experiment: Agonist activity at recombinant human full length CB2 receptor expressed in HEK293 cell membranes at 100 uM after 2 hrs by [35S]GTP-gammaS binding assay relative to CP-55,940; assay type: functional
T1 sequence (P34972 whole entry): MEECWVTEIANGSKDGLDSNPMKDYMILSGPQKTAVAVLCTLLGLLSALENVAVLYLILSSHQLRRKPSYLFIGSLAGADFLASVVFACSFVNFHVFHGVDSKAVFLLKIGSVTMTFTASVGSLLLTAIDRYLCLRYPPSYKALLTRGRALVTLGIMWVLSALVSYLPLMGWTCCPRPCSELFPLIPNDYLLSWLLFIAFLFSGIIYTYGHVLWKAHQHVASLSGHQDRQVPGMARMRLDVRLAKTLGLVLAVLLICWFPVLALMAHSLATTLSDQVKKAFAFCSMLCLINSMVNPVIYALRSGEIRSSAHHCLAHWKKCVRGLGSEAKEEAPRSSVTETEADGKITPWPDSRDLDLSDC

[2] = biological target: T2, Cannabinoid receptor 1 (Homo sapiens, UniProt P21554); experiment: Agonist activity at recombinant human full length CB1 receptor expressed in HEK293 cell membranes at 100 uM after 2 hrs by [35S]GTP-gammaS binding assay relative to CP-55,940; assay type: functional
T2 sequence (P21554 whole entry): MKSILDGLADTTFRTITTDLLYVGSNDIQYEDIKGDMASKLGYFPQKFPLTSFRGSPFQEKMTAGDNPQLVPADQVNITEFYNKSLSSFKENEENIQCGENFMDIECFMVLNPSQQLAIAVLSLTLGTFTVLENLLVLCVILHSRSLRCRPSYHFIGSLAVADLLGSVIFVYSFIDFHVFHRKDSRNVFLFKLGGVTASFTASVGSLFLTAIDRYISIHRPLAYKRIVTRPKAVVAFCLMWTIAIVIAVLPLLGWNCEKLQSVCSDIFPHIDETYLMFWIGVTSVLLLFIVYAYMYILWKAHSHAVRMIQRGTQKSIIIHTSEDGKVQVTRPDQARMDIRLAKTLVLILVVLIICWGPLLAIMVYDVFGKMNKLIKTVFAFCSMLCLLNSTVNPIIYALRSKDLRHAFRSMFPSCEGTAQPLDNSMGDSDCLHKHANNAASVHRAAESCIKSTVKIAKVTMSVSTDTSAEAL

[3] = biological target: T2, Cannabinoid receptor 1; experiment: Displacement of [3H]CP-55,940 from recombinant human full length CB1 receptor expressed in HEK293 cell membranes after 90 mins by topcount method
[4] = biological target: T1, Cannabinoid receptor 2; experiment: Displacement of [3H]CP-55,940 from recombinant human full length CB2 receptor expressed in HEK293 cell membranes after 90 mins by topcount method
[5] = test system: Leishmania donovani; experiment: Antileishmanial activity against Leishmania donovani promastigotes incubated for 48 hrs by alamar blue assay; assay type: functional, organism-based
[6] = test system: BT-549; experiment: Anticancer activity against human BT549 cells assessed as cell growth inhibition incubated for 48 hrs by neutral red dye based assay; assay type: functional; details: BT-549, 48 h
[7] = test system: SK-MEL; experiment: Anticancer activity against human SK-MEL cells assessed as cell growth inhibition incubated for 48 hrs by neutral red dye based assay; assay type: functional
[8] = test system: Staphylococcus aureus; experiment: Antimicrobial activity against methicillin-resistant Staphylococcus aureus by modified CLSI based method; assay type: functional, organism-based
[9] = test system: Nakaseomyces glabratus; experiment: Antifungal activity against Candida glabrata by modified CLSI based method; assay type: functional, organism-based
[10] = test system: Cryptococcus neoformans; experiment: Antifungal activity against Cryptococcus neoformans by alamar blue assay; assay type: functional, organism-based
[11] = test system: Staphylococcus aureus; experiment: Antimicrobial activity against Staphylococcus aureus by modified CLSI based method; assay type: functional, organism-based
[12] = test system: KB; experiment: Anticancer activity against human KB cells assessed as cell growth inhibition up to 10 ug/ml incubated for 48 hrs by neutral red dye based assay; assay type: functional
[13] = test system: Pichia kudriavzevii; experiment: Antifungal activity against Candida krusei by modified CLSI based method; assay type: functional, organism-based
[14] = test system: LLC-PK1; experiment: Cytotoxicity against pig LLC-PK1 cells assessed as cell growth inhibition incubated for 48 hrs by neutral red dye based assay; parameters: species or system Sus scrofa; details: Sus scrofa, LLC-PK1, 48 h; read-out: IC50
[15] = test system: SK-OV-3; experiment: Anticancer activity against human SKOV3 cells assessed as cell growth inhibition up to 10 ug/ml incubated for 48 hrs by neutral red dye based assay; assay type: functional
[16] = test system: SK-MEL; experiment: Anticancer activity against human SK-MEL cells assessed as cell growth inhibition up to 10 ug/ml incubated for 48 hrs by neutral red dye based assay; assay type: functional
[17] = biological target: T1, Cannabinoid receptor 2; experiment: Agonist activity at recombinant human full length CB2 receptor expressed in HEK293 cell membranes after 2 hrs by [35S]GTP-gammaS binding assay; assay type: functional
Outline: (§1)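 Membranes (20 µg/well) from HEK293 cells stably transfected with human CB1 or CB2 cDNA were incubated with test compound and 0.5 nM [35S]-GTP-γS. Buffer: 50 mM Tris-HCl, 0.2 mM EGTA, 9 mM MgCl2, 150 mM NaCl, 50 µM GDP, 1.4 mg/ml BSA. Incubation ran 2 h at 30°C and was stopped by vacuum filtration through GF/B filters with cold Tris-HCl. Nonspecific binding was taken with 40 µM GTP-γS.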

[18] = biological target: T2, Cannabinoid receptor 1; experiment: Agonist activity at recombinant human full length CB1 receptor expressed in HEK293 cell membranes after 2 hrs by [35S]GTP-gammaS binding assay; assay type: functional; outline: as §1
[19] = Leishmania donovani, 48 h, read-out: IC50
[20] = Leishmania donovani, 48 h, read-out: IC90
[21] = Cryptococcus neoformans, read-out: IC50
[22] = Cryptococcus neoformans, read-out: MIC
[23] = Staphylococcus aureus, read-out: IC50
[24] = Staphylococcus aureus, read-out: MIC

CCCCCc1cc(O)c2c(c1)OC(C)(C)C1=C2C(O)C(C)(OC)CC1 (centres undefined)
Emax [1]: 40%
Emax [2]: 20%
IC50 [3]: 1080 nM
Ki [3]: 538 nM
IC50 [4]: 599 nM
Ki [4]: 300 nM
IC50 [5, 19]: 35 µg/mL (≈ 97.1 µM)
IC90 [5, 20]: > 40 µg/mL

CCCCCC1=CC(=O)C2=C(OC(C)(C)c3ccc(C)cc32)C1=O
IC50 [6]: 6.05 µg/mL (≈ 18.6 µM)
IC50 [7]: 7.6 µg/mL (≈ 23.4 µM)
IC50 [8]: Not Active
MIC [8]: inactive
IC50 [9]: Not Active
MIC [9]: inactive
IC50 [10, 21]: 4.44 µg/mL (≈ 13.7 µM)
MIC [10, 22]: 20 µg/mL (≈ 61.6 µM)
MIC [11]: inactive
IC50 [11, 23]: > 20 µg/mL
IC50 [12]: Not Active
IC50 [13]: Not Active
MIC [13]: inactive
IC50 [14]: 5.65 µg/mL (≈ 17.4 µM)
IC50 [15]: Not Active

N=C(N)c1ccc(OCCCCCOc2ccc(C(=N)N)cc2)cc1 [PENTAMIDINE]
IC90 [5, 20]: 2 µg/mL (≈ 5.87 µM)

C=C1C[C@H]2C3=C(OC(C)(C)[C@@H]2CC1OO)C(=O)C(CCCCC)=CC3=O (stereo in doubt; 26)
IC50 [8]: 15.3 µg/mL (≈ 42.4 µM)
IC50 [10]: 2.05 µg/mL (≈ 5.69 µM)
MIC [10]: 5 µg/mL (≈ 13.9 µM)
IC50 [11]: 2.41 µg/mL (≈ 6.69 µM)
MIC [11]: 5 µg/mL (≈ 13.9 µM)
IC50 [5]: 3.1 µg/mL (≈ 8.6 µM)
IC90 [5]: 8 µg/mL (≈ 22.2 µM)
IC50 [16]: Not Active
IC50 [13]: 20 µg/mL (≈ 55.5 µM)
IC50 [14]: 9.95 µg/mL (≈ 27.6 µM)

CCCCCc1cc(OC(C)=O)c2c(c1)OC(C)(C)C1=C2C2OC2(C)CC1 (centres undefined)
IC50 [3]: 573 nM
Ki [3]: 286 nM
IC50 [4]: 927 nM
Ki [4]: 464 nM

C=C1C[C@H]2C3=C(OC(C)(C)[C@@H]2C[C@H]1O)C(=O)C(CCCCC)=CC3=O
MIC ([8]; Staphylococcus aureus): 10 µg/mL (≈ 29 µM)
IC50 [8, 23]: 5.53 µg/mL (≈ 16.1 µM)
IC50 [9]: Not Active
MIC [9]: inactive
IC50 [10, 21]: 1.84 µg/mL (≈ 5.34 µM)
MIC [10, 22]: 5 µg/mL (≈ 14.5 µM)
IC50 [11, 23]: 2.03 µg/mL (≈ 5.89 µM)
MIC [11, 24]: 2.5 µg/mL (≈ 7.26 µM)
IC50 [5, 19]: 0.6 µg/mL (≈ 1.74 µM)
IC90 [5, 20]: 1.3 µg/mL (≈ 3.77 µM)
IC50 [13]: Not Active
MIC [13]: inactive

CCCCCc1cc(OC(C)=O)c2c(c1)OC(C)(C)[C@@H]1CC=C(C)C[C@@H]21
IC50 [17]: 518 nM
Ki [17]: 259 nM
IC50 [3]: 88 nM
Ki [3]: 44 nM
IC50 [4]: 316 nM
Ki [4]: 158 nM
IC50 [18]: 87 nM
Ki [18]: 43 nM

C=C1CC[C@@H]2[C@H](c3c(cc(CCCCC)cc3OS(=O)(=O)c3ccc(C)cc3)OC2(C)C)[C@@H]1OO
IC50 [5, 19]: 3.1 µg/mL (≈ 6.19 µM)
IC90 [5, 20]: 6.5 µg/mL (≈ 13 µM)

CCCCCC1=CC(=O)C2=C(OC(C)(C)[C@@H]3C=CC(C)(OO)C[C@@H]23)C1=O (some centres undefined)
MIC ([8]; Staphylococcus aureus): 5 µg/mL (≈ 13.9 µM)
IC50 [8, 23]: 2.63 µg/mL (≈ 7.3 µM)
MIC ([9]; Nakaseomyces glabratus): 10 µg/mL (≈ 27.7 µM)
IC50 ([9]; Nakaseomyces glabratus, read-out: IC50): 6.54 µg/mL (≈ 18.1 µM)
IC50 [10, 21]: 0.93 µg/mL (≈ 2.58 µM)
MIC [10, 22]: 2.5 µg/mL (≈ 6.94 µM)
IC50 [11, 23]: 1.3 µg/mL (≈ 3.61 µM)
MIC [11, 24]: 2.5 µg/mL (≈ 6.94 µM)
IC50 [5, 19]: 0.7 µg/mL (≈ 1.94 µM)
IC90 [5, 20]: 1.2 µg/mL (≈ 3.33 µM)
MIC ([13]; Pichia kudriavzevii): 10 µg/mL (≈ 27.7 µM)
IC50 ([13]; Pichia kudriavzevii, read-out: IC50): 5.77 µg/mL (≈ 16 µM)

CCCCCc1cc2c(c(OS(=O)(=O)c3ccc(C)cc3)c1)[C@H]1[C@@H](CC=C(C)[C@@H]1OO)C(C)(C)O2
IC50 [3]: 1020 nM
Ki [3]: 512 nM
IC50 [4]: 851 nM
Ki [4]: 426 nM

CCCCCc1cc(O)c2c(c1)OC(C)(C)[C@@H]1C=C[C@@](C)(O)C[C@@H]21
IC50 [17]: 11400 nM
Ki [17]: 5700 nM
IC50 [3]: 930 nM
Ki [3]: 470 nM
IC50 [4]: 19 nM
Ki [4]: 9.5 nM
IC50 [18]: 387 nM
Ki [18]: 193 nM

CCCCCc1cc2c(c(OS(=O)(=O)c3ccc(C)cc3)c1)[C@H]1[C@@H](CC=C(C)[C@@H]1O)C(C)(C)O2
MIC [8]: inactive
MIC [9]: inactive
MIC [10]: inactive
MIC [11]: inactive
MIC [13]: inactive
